Measurements: PubChem BioAssay
Calls of active or inactive are those of the source.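 How the source made its calls: active means mean duplicate activation above the buffer control mean plus 5 SD of those controls; inactive means the rest.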

The compounds below were run against Potassium voltage-gated channel subfamily E member 1 (Homo sapiens) + Potassium voltage-gated channel subfamily KQT member 1 (Homo sapiens) (UniProt P15382+P51787) (assay: KCNQ1-E1 channel activation – thallium flux, CHO-K1 KCNQ1/E1 cells, selectivity assay for KCNQ1 potentiator project, confirmation (AID 493186)). Conditions: FluxOR thallium flux, at 10 µM.
How it was run: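 Test system: CHO-K1 cells with KCNQ1/E1; dosing: one test concentration; signal: FluxOR Tl+ flux fluorescence, kinetic read; incubation: 90-min dye loading then 20-min compound exposure, both at room temperature; read-out basis: percent of R-L3 effect over buffer; replication: duplicate wells per compound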

Sequence of Potassium voltage-gated channel subfamily E member 1 (Homo sapiens) + Potassium voltage-gated channel subfamily KQT member 1 (Homo sapiens) (P51787 whole entry, looked up): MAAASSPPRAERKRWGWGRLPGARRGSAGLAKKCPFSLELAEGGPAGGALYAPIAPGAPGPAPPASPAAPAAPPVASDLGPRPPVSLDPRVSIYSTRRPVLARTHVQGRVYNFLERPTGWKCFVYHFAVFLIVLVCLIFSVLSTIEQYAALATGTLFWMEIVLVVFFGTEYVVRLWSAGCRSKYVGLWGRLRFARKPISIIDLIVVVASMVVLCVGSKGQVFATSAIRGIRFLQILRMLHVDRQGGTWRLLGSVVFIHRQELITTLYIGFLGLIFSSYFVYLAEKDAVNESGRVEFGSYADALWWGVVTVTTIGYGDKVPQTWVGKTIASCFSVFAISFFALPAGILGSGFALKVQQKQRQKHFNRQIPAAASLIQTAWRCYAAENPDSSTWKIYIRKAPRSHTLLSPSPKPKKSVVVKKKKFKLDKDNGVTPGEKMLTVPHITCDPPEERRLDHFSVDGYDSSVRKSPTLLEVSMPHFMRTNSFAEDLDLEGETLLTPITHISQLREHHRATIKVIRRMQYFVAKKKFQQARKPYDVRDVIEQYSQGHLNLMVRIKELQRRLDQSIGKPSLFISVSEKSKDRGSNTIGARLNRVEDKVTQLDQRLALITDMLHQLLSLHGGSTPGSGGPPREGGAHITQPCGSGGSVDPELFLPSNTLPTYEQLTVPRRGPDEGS

outcome, inactive:
COc1ccc(OC)c(NC(=S)NC(=O)c2ccc(Br)o2)c1
Cc1ccc(-c2ccc(/C=C3\C(=O)ON=C3c3ccccc3)o2)c([N+](=O)[O-])c1
Cc1nc(NC(=S)NC(=O)c2ccccc2)sc1C
CN1CCN(c2ccc(S(=O)(=O)N3CCCCC3)cc2NC(=O)COc2cccc(Cl)c2)CC1
O=C(NC(=S)Nc1nc2c(s1)CCCC2)c1ccccc1
Cc1ccc(-n2ncc(C(=O)Nc3cc(Cl)cc(Cl)c3)c2C2CCNCC2)cc1C
CN(CC(=O)NCc1ccccc1Cl)CC(=O)Nc1cccc(F)c1
CN(C)c1ccnc(N(Cc2ccccc2)Cc2ccccc2)c1C#N
COc1ccc(C2CC(c3c(-c4ccccc4)c4cc(Cl)ccc4[nH]c3=O)=NN2S(C)(=O)=O)cc1OC (configuration not stated)
CCCn1c(=O)c(C(=O)NNC(=O)c2ccc(Cl)cc2Cl)c(O)c2ccccc21
CCC1CCCCN1CCCNC(=O)CSc1nc2nc(C)c(Cc3ccccc3)c(C)n2n1 (configuration not stated)
CCOC(=O)C1=C(CC)Nc2ccccc2N=C1NC(=O)CCNC(C)=O
O=C(CCN1Cc2ccccc2C1)c1ccc2c(c1)OCCO2
COc1cc(OC)cc(C(=O)N2CC(=O)Nc3ccccc32)c1
COc1cc(O)c2c(=O)c(-c3ccc(O[C@@H]4O[C@H](CO)[C@@H](O)[C@H](O)[C@H]4O)cc3)coc2c1
Cc1ccc(-c2nc(=S)c3c(n2Cc2ccco2)CC(C)(C)OC3)cc1
COc1ccccc1NC(=O)CC1C(=O)NCCN1C(=O)Nc1ccc(Cl)c(Cl)c1 (configuration not stated)
